{
  "source": "paper PMC11954587",
  "about": "(JAC-Antimicrobial Resistance, 2025)",
  "key": {"[1]": {"tested_on": "multi-drug-resistant Gram-negative bacteria", "type": "in vivo, human", "conditions": "for Microbiology efficacy (TOC): test of cure visit, 14-days post treatment", "summary_of_the_method": "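VAP was diagnosed by positive sputum culture of multi-drug-resistant Gram-negative bacteria plus clinical signs, laboratory tests and CT. Aerosol: 50 mg powder dissolved in 5 mL distilled water, given whole or split into two 25 mg doses, nebulized over 30 min by vibrating mesh device, combined with IV dosing. Outcomes were assessed at end of treatment and test of cure.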"}, "[2]": {"tested_on": "P. aeruginosa strains", "conditions": "animal model, cited from earlier work"}, "[3]": {"tested_on": "epithelial cells", "conditions": "in vitro; cited from earlier work"}, "[4]": {"conditions": "cited from earlier work"}, "[5]": {"assay": "Adverse events in VAP patients during polymyxin B treatment", "type": "in vivo, human"}, "[6]": {"tested_on": "K. pneumoniae", "conditions": "cited from earlier work"}, "[7]": {"conditions": "patients with bloodstream infections; cited from earlier work"}, "[8]": {"conditions": "aerosolized delivery of CMS; cited from earlier work"}, "[9]": {"conditions": "four patients during polymyxin B treatment"}},
  "note": "Entries after “also recorded” stand apart in the source; their conditions may differ. Like-named read-outs stand apart in the source and are kept apart here. Residues, ends and D or L forms follow the SMILES beside them.",
  "data": [
    {"molecule": "CC[C@H](C)CCCCC(=O)N[C@@H](CCN)C(=O)N[C@H](C(=O)N[C@@H](CCN)C(=O)N[C@H]1CCNC(=O)[C@H]([C@@H](C)O)NC(=O)[C@H](CCN)NC(=O)[C@H](CCN)NC(=O)[C@H](CC(C)C)NC(=O)[C@@H](Cc2ccccc2)NC(=O)[C@H](CCN)NC1=O)[C@@H](C)O", "note": "[polymyxin B] (HELM PEPTIDE1{[CC[C@H](C)CCCCC(=O)[*:2]].[Dab].T.[Dab].[Dab].[Dab].[dF].L.[Dab].[Dab].T}$PEPTIDE1,PEPTIDE1,5:R3-11:R2$$$V2.0)", "values": [
      {"measurement": "Clinical outcome (EOT and TOC)", "setting": "[1]; Patient 1, CRKP VAP, inhalation 25 mg + intravenous 50 mg q12h, 5 d", "result": "improved"},
      {"measurement": "Microbiology efficacy (TOC)", "setting": "[1]; Patient 1, organism found", "result": "CRKP"},
      {"measurement": "Microbiology efficacy (TOC)", "setting": "[1]; Patient 2", "result": "negative"},
      {"measurement": "Note (sputum culture during treatment)", "setting": "[1]; Patient 3, inhalation 25 mg + intravenous 75 mg q12h", "result": "CRKP and CRPA were negative after treatment for 6 days, then Serratia marcescens and Chryseobacterium meningosepticum showed positive"},
      {"measurement": "Microbiology efficacy (TOC)", "setting": "[1]; Patient 3", "result": "CRKP and CRPA negative"},
      {"measurement": "Clinical outcome (EOT and TOC)", "setting": "[1]; Patient 4, CRE (E. cloacae) VAP, inhalation 25 mg + intravenous 75 mg q12h, 11 d", "result": "improved"},
      {"measurement": "Microbiology efficacy (TOC)", "setting": "[1]; Patient 4", "result": "negative"},
      {"measurement": "clinical improvement or cure / alleviation of clinical symptoms (patients)", "setting": "[1]; four VAP patients, aerosolized and intravenous polymyxin B", "result": "Three of the patients exhibited alleviation of clinical symptoms; also recorded: three of them reaching clinical improvement or cure"},
      {"measurement": "bacterial eradication (patients)", "setting": "[1]; four VAP patients, aerosolized and intravenous polymyxin B, sputum culture", "result": "All four patients achieved bacterial eradication"},
      {"measurement": "maximum ELF concentrations", "setting": "[2]; aerosolized", "result": "184.0 ± 35.1", "unit": "mg/L"},
      {"measurement": "lung histopathology", "setting": "[2]; at maximum ELF concentrations 184.0 ± 35.1 mg/L", "result": "reduced lung inflammation and preserved lung epithelial integrity"},
      {"measurement": "concentration that induced toxic metabolic response perturbations", "setting": "[3]", "result": 1000, "unit": "µM"},
      {"measurement": "cure and improved rates", "setting": "[4]; aerosol doses of 50 mg twice a day, VAP patients", "result": 95, "unit": "%"},
      {"measurement": "clinical outcome", "setting": "[4]; inhaled polymyxin B, pneumonia patients", "result": "favourable clinical outcome of cure and improvement"},
      {"measurement": "Adverse events", "setting": "[5]; Patient 1, inhalation 25 mg + intravenous 50 mg q12h, 5 d", "result": "none"},
      {"measurement": "Adverse events", "setting": "[5]; Patient 2, inhalation 25 mg + intravenous 100 mg q12h, 5 d", "result": "none"},
      {"measurement": "Adverse events", "setting": "[5]; Patient 3, inhalation 25 then 50 mg + intravenous 75 mg q12h, 12 d", "result": "hyperpigmentation"},
      {"measurement": "Adverse events", "setting": "[5]; Patient 4, inhalation 25 mg + intravenous 75 mg q12h, 11 d", "result": "hyperpigmentation"},
      {"measurement": "nephrotoxicity", "setting": "[5]; [9]", "result": "No cases of nephrotoxicity"},
      {"measurement": "neurotoxicity", "setting": "[5]; [9]", "result": "no reports of neurotoxicity"},
      {"measurement": "hyperpigmentation (number of patients)", "setting": "[5]; of four patients", "result": "two patients"},
      {"measurement": "chest CT imaging", "setting": "[5]; patients, combined aerosol and intravenous treatment", "result": "recovery of chest CT imaging"},
      {"measurement": "eradication rate of K. pneumoniae", "setting": "[6]; aerosol 50 mg twice a day (with intravenous), P < 0.003", "result": 92.1, "unit": "%"},
      {"measurement": "eradication rate of K. pneumoniae", "setting": "[6]; intravenous treatment alone", "result": 70.1, "unit": "%"},
      {"measurement": "elimination half-life", "setting": "[7]", "result": "12.5 ± 3.11", "unit": "h"}
    ]},
    {"molecule": "colistimethate [CMS]", "values": [
      {"measurement": "rate of clinical cure (OR)", "setting": "[8]", "result": 1.61},
      {"measurement": "rate of microbiological eradication (OR)", "setting": "[8]", "result": 1.37}
    ]}
  ]
}
